Experimental findings from ChEMBL document CHEMBL1154785, “Identification of critical ligand binding determinants in Mycobacterium tuberculosis adenosine-5'-phosphosulfate reductase” (J Med Chem, 2009) are described below.

SMILES strings stand for the structures.

Data set [1] is described as follows: Binding affinity to Mycobacterium tuberculosis adenosine-5'-phosphosulfate reductase assessed as S-sulfocysteine formation at pH 5.5 by single turnover method in absence of thioredoxin.
Data set [2] can be described thus: Dissociation constant, pKa at pH 6 to 9.5. In kind it is physicochemical.
Data set [3] in a line: Dissociation constant, pKa in solution. In kind it is physicochemical.
Data set [4] in a line: Binding affinity to Mycobacterium tuberculosis adenosine-5'-phosphosulfate reductase assessed as S-sulfocysteine formation at pH 9 by single turnover method.
A short description of data set [5]: Binding affinity to Mycobacterium tuberculosis adenosine-5'-phosphosulfate reductase assessed as S-sulfocysteine formation at pH 7.5 by single turnover method.
Data set [6] concerns Mycobacterium tuberculosis. Description: Ratio of Kcat to Km of Mycobacterium tuberculosis adenosine-5'-phosphosulfate reductase. Particulars: tested as the 35S-labelled form.
In data set [7] the test system is Mycobacterium tuberculosis. Description: Ratio of Kd for Mycobacterium tuberculosis adenosine-5'-phosphosulfate reductase in presence of 2 mM MgCl2 to Kd Mycobacterium tuberculosis adenosine-5'-phosphosulfate reductase in absence of MgCl2.
Data set [8] is described as follows: Binding affinity to Mycobacterium tuberculosis adenosine-5'-phosphosulfate reductase assessed as S-sulfocysteine formation at pH 7.5 by single turnover method in absence of MgCl2.
Data set [9] concerns Mycobacterium tuberculosis. Description: Ratio of Kd for Mycobacterium tuberculosis adenosine-5'-phosphosulfate reductase in presence of 0.5 mM MgCl2 to Kd Mycobacterium tuberculosis adenosine-5'-phosphosulfate reductase in absence of MgCl2.
Data set [10] is described as follows: Displacement of [35S]APS from Mycobacterium tuberculosis adenosine-5'-phosphosulfate reductase by liquid scintillation counting. The gist of the method: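 Purified enzyme; reduction of ³⁵S-APS to sulfite at 30 °C in 100 mM bis-tris propane pH 7.5, 5 mM DTT and 10 μM thioredoxin. Quenched with 2% charcoal containing 20 mM Na₂SO₃, then ³⁵S-sulfite in the supernatant counted by scintillation. k_obs taken at varied inhibitor levels with [³⁵S-APS] ≪ K1/2, fit to competitive inhibition (Ki taken as Kd). At least two independent experiments.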
(In a radioligand displacement assay an active substance lowers the binding of a labelled ligand.)

A short description of data set [11]: Binding affinity to Mycobacterium tuberculosis adenosine-5'-phosphosulfate reductase assessed as S-sulfocysteine formation at pH 7.5 by single turnover method in presence of 0.5 mM MgCl2.
The nature of data set [12]: Binding affinity to Mycobacterium tuberculosis adenosine-5'-phosphosulfate reductase assessed as S-sulfocysteine formation at pH 7.5 by single turnover method in presence of 2 mM MgCl2.

As a reminder, the Kd is the constant that tells how readily two partners part at equilibrium. The term pKa denotes the negative logarithm of the acid dissociation constant. In general, Ki refers to the equilibrium dissociation constant of an inhibitor or competing ligand from its target.

For the compound `Nc1ncnc2c1ncn2[C@@H]1O[C@H](CO)[C@@H](OP(=O)(O)O)[C@H]1O`, the Kd in data set [1] was 3200 µM.
Still for that read-out and setting: the same measure for `O[C@@H]1[C@H](O)[C@H](O)CO[C@H]1O` [RIBOSE (PYRANOSE)]: 680000 µM.
For `Nc1ncnc2c1ncn2[C@@H]1O[C@H](COP(=O)(O)OP(=O)(O)S)[C@@H](O)[C@H]1O` (stereo partly specified), the figures for the pKa in data set [2] and in data set [3] were 5.8 and 5.2, respectively. For the same compound, in data set [1], the dissociation constant (Kd) was 0.15 µM.
As for `Nc1ncnc2c1ncn2[C@@H]1O[C@H](COP(=O)(O)NP(=O)(O)O)[C@@H](O)[C@H]1O`, the values for the dissociation constant (Kd) in data set [4], in data set [1] and in data set [5] were 110 µM, 260 µM and 257 µM, respectively.
With `Nc1ncnc2c1ncn2[C@@H]1O[C@H](COP(=O)(O)OS(=O)(=O)O)[C@@H](O)[C@H]1O`, the kcat/Km in [6] worked out at 2 ×10⁶ /M/s. Besides, in data set [1], the Kd was found to be 0.2 µM and the Ki turned out to be 0.2 µM.
With `Nc1ncnc2c1ncn2[C@@H]1O[C@H](COP(=O)(O)O)[C@@H](OP(=O)(O)O)[C@H]1O`, in data set [1], the Kd stood at 770 µM.
Consider `Nc1ncnc2c1ncn2[C@@H]1O[C@H](COP(=O)(O)CP(=O)(O)O)[C@@H](O)[C@H]1O` [PHOSPHOMETHYLPHOSPHONIC ACID ADENOSYL ESTER], for which the dissociation constant (Kd) in [1] is 27 µM.
Turning to `Nc1ncnc2c1ncn2[C@@H]1O[C@H](COP(N)(=O)O)[C@@H](O)[C@H]1O`, the equilibrium dissociation constant (Kd) amounted to 82 µM in [4], 100 µM in [1] and 100 µM in [5].
`O=P(O)(O)O` [PHOSPHORIC ACID]: the Kd in data set [1] came out at 66000 µM.
The same measure, in the same setting: the same measure for `O=S(=O)(O)O` [SULFURIC ACID]: no less than 310000 µM.
Still for that read-out and setting: the same measure for `Nc1ncnc2c1ncn2[C@@H]1O[C@H](COP(=O)(S)OP(=O)(O)O)[C@@H](O)[C@H]1O` (stereo partly specified): 0.8 µM.
The same measure, in the same setting: the result for `Nc1ncnc2c1ncn2[C@@H]1O[C@H](COP(=O)(S)OS(=O)(=O)O)[C@@H](O)[C@H]1O` (mixture of isomers) reads 43 µM; that for `Nc1ncnc2c1ncn2[C@@H]1O[C@H](COP(=O)(O)C(F)(F)P(=O)(O)O)[C@@H](O)[C@H]1O`, 13 µM.
As to `O=P(O)(O)OC[C@H]1O[C@@H](O)[C@H](O)[C@@H]1O`, in data set [1], the Kd came out at 93 µM.
As to `Nc1ncnc2c1ncn2[C@@H]1O[C@H](COP(=O)(O)O)[C@@H](O)[C@H]1O` [ADENOSINE PHOSPHATE], the Ratio in data set [7] and in [9] was 5 in each case. Moreover, the Kd in [8] was found to be 5.4 µM; in [1], 5.4 µM; in [10], 5.4 µM; in data set [11], 21 µM; in data set [12], 31 µM. For the same compound, the pKa in data set [2] is 8.1.
In the case of `Nc1ncnc2c1ncn2[C@@H]1O[C@H](COP(=O)(O)CS(=O)(=O)O)[C@@H](O)[C@H]1O`, the Kd in data set [1] worked out at 700 µM.
On the same count and under the same terms, the result for `Nc1ncnc2c1ncn2[C@@H]1O[C@H](CO)[C@@H](O)[C@H]1O` [ADENOSINE] reads 3000 µM.
For `Nc1ncnc2c1ncn2[C@@H]1O[C@H](COP(=O)(O)OP(=O)(O)O)[C@@H](O)[C@H]1O` [ADENOSINE DIPHOSPHATE], the Ratio in data set [7] and in [9] was 5 in each case. Besides, the Kd in data set [8] came to 4.3 µM; in data set [1] it was 4.3 µM; in [11], 7.3 µM; in data set [12], 20 µM. This compound registered a pKa in data set [2] of 6.4.
On to `Nc1[nH]cnc2ncnc1-2` [ADENINE], for which the Kd in data set [1] is no less than 90000 µM.
With `Nc1ncnc2c1ncn2[C@@H]1O[C@H](COP(=O)(O)OP(N)(=O)O)[C@@H](O)[C@H]1O`, the dissociation constant Kd in data set [4] worked out at 56.8 µM; in [1] it was 410 µM; in [5], 410 µM.
Consider `Nc1ncnc2c1ncn2[C@@H]1O[C@H](COP(O)(O)=S)[C@@H](O)[C@H]1O`, for which the pKa in data set [2] and in [3] was 7.7 in each case. The Kd in [1] was found to be 3.3 µM.
